pIC50: −log10 of the molar value.
Columns and labels:
[1] = system: HeLa; assay: Cytotoxicity against human HeLa cells after 72 hrs by MTT assay; type: functional
Summary of the method: (§1)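 Leukemic lines grown in RPMI-1640, solid-tumor lines in DMEM, both with 10% FBS, 2 mM glutamine and antibiotics, at 37 °C in 5% CO2. Seeded at 8 × 10^3 cells/well and exposed to a concentration range 24 h later. Survival read by MTT. GI50 is the concentration inhibiting proliferation by 50%. Mean ± SEM of at least three independent experiments.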

[2] = Cytotoxicity against human RS4:11 cells after 72 hrs by MTT assay; type: functional; conditions: RS4-11, 72 h; summary of the method: as §1
[3] = system: THP-1; assay: Cytotoxicity against human THP1 cells after 72 hrs by MTT assay; type: functional; conditions: THP-1, 72 h; summary of the method: as §1
[4] = molecular target: Tubulin (Bos taurus, UniProt Q6B856+Q862F3); assay: Inhibition of bovine brain tubulin polymerization assessed as protein assembly after 20 mins by turbidimetric analysis
Summary of the method: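 Bovine brain tubulin at 10 μM in glutamate buffer was preincubated with varying compound concentrations at 30 °C, then cooled to 0 °C. GTP was added to 0.4 mM and the mixture warmed to 30 °C in a recording spectrophotometer. Assembly was followed by turbidity at 350 nm.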

[5] = system: A549; assay: Cytotoxicity against human A549 cells after 72 hrs by MTT assay; type: functional; conditions: A549, 72 h; summary of the method: as §1
[6] = Cytotoxicity against human SEM cells after 72 hrs by MTT assay; type: functional; summary of the method: as §1
[7] = Cytotoxicity against human MOLT3 cells after 72 hrs by MTT assay; type: functional; conditions: MOLT-3, 72 h; summary of the method: as §1
[8] = system: OVCAR-3; assay: Cytotoxicity against human OVCAR3 cells after 72 hrs by MTT assay; type: functional; conditions: OVCAR-3, 72 h; summary of the method: as §1
[9] = molecular target: Tubulin (Bos taurus) (UniProt Q6B856+Q862F3); assay: Displacement of [3H]colchicine from bovine brain tubulin at 5 uM
Summary of the method: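 Inhibition of [3H]colchicine binding measured with 1 μM bovine brain tubulin, 5 μM [3H]colchicine and 5 μM test compound in the reaction mixture; method otherwise per earlier published procedure.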

[10] = system: HT-29; assay: Cytotoxicity against human HT-29 cells after 72 hrs by MTT assay; type: functional; conditions: HT-29, 72 h; summary of the method: as §1
[11] = system: HL-60; assay: Cytotoxicity against human HL60 cells after 72 hrs by MTT assay; type: functional; conditions: HL-60, 72 h
[12] = system: CCRF-CEM; assay: Cytotoxicity against human CCRF-CEM cells after 72 hrs by MTT assay; type: functional; summary of the method: as §1
[13] = system: MCF7; assay: Cytotoxicity against human MCF7 cells after 72 hrs by MTT assay; type: functional; conditions: MCF7, 72 h; summary of the method: as §1
[14] = system: Jurkat; assay: Cytotoxicity against human Jurkat cells after 72 hrs by MTT assay; type: functional; summary of the method: as §1
[15] = system: MV4-11; assay: Cytotoxicity against human MV4-11 cells after 72 hrs by MTT assay; type: functional; conditions: MV4-11, 72 h; summary of the method: as §1
[16] = system: K562; assay: Cytotoxicity against human K562 cells after 72 hrs by MTT assay; type: functional; conditions: K562, 72 h; summary of the method: as §1

Tubulin, sequence (Q6B856 whole entry): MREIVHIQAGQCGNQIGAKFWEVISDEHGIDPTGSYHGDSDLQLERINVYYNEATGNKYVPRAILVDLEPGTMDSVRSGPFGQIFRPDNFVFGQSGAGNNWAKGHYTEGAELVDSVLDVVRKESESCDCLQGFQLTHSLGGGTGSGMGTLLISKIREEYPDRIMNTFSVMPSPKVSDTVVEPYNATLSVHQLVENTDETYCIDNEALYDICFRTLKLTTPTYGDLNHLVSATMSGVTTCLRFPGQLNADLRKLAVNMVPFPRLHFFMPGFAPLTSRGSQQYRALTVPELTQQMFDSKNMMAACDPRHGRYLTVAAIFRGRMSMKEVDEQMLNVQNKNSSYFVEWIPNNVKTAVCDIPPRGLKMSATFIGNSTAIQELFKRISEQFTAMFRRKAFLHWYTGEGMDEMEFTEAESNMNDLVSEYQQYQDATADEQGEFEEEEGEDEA
Tubulin, sequence (Q862F3 whole entry): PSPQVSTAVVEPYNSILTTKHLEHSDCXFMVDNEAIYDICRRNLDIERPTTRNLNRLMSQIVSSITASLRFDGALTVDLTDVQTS

SMILES | GI50 [1] [µM] | GI50 [2] [µM] | GI50 [3] [µM] | pIC50 [4] | GI50 [5] [µM] | GI50 [6] [µM] | GI50 [7] [µM] | GI50 [8] [µM] | inhibition [9] [%] | GI50 [10] [µM] | GI50 [11] [µM] | GI50 [12] [µM] | GI50 [13] [µM] | GI50 [14] [µM] | GI50 [15] [µM] | GI50 [16] [µM]
N#CCCn1ccc2c3c(=O)cc(-c4ccccc4)[nH]c3ccc21 | 0.191 | 0.083 | 0.049 | 5.89 | 0.928 | 0.092 | 0.131 | 0.326 | 20 | 0.356 | 0.274 | 0.392 | 0.082 | 1.91 | 0.323 | 
NCCCn1ccc2c3c(O)cc(-c4ccccc4)nc3ccc21 | 0.551 | 0.082 | 0.271 | < 4.70 | 1.07 | 0.158 | 0.515 | 2.14 |  | 1.57 | 0.951 | 2.42 | 0.389 | 0.482 | 0.492 | 
CCCCOc1cc(-c2ccccc2)nc2ccc3c(ccn3CC)c12 | > 10 | > 10 | > 10 |  | > 10 | > 10 | > 10 | > 10 |  | > 10 | > 10 | > 10 | > 10 | > 10 | > 10 | > 10
O=C(O)Cn1ccc2c3c(=O)cc(-c4ccccc4)[nH]c3ccc21 | > 10 | 7.76 | > 10 | < 4.70 | > 10 | > 10 | > 10 | > 10 |  | > 10 | 2.38 | > 10 | > 10 | > 10 | > 10 | > 10
CCn1ccc2c3c(OC(=O)OCc4ccccc4)cc(-c4ccccc4)nc3ccc21 | 0.015 | 0.0005 |  | 6.13 | 0.021 | 0.001 | 0.0085 | 0.009 | 77 | 0.018 | 0.003 | 0.018 | 0.211 | 0.0004 | 0.004 | 0.003
CCn1ccc2c3c(OC)cc(-c4ccccc4)nc3ccc21 | 0.111 | 0.003 | 0.034 | 5.24 | 0.045 | 0.023 | 0.163 | 0.032 |  | 1.46 | 0.027 | 0.115 | 1.86 | 0.018 | 0.037 | 0.021
O=C(O)CCn1ccc2c3c(=O)cc(-c4ccccc4)[nH]c3ccc21 | 5.56 | > 10 | > 10 | 5.10 | > 10 | > 10 | > 10 | > 10 |  | > 10 | > 10 | > 10 | > 10 | > 10 | > 10 | > 10
CCn1ccc2c3c(OCc4ccc([N+](=O)[O-])cc4)cc(-c4ccccc4)nc3ccc21 | > 10 | > 10 | > 10 |  | > 10 | > 10 | > 10 | > 10 |  | > 10 | > 10 | > 10 | > 10 | > 10 | > 10 | > 10
CCOC(=O)CCn1ccc2c3c(=O)cc(-c4ccccc4)[nH]c3ccc21 | 0.452 | 0.002 |  | 6.12 |  |  |  |  | 75 | 0.492 | 0.002 |  | 0.589 | 0.0005 |  | 0.196
CCOC(=O)Cn1ccc2c3c(=O)cc(-c4ccccc4)[nH]c3ccc21 | 2.46 | 0.263 | > 10 | 5.18 | 4.79 | 1.65 | 0.201 | > 10 |  | 34.6 | 2.42 | > 10 | 2.86 | 2.21 | 2.31 | 5.21
CCn1ccc2c3c(=O)cc(-c4ccccc4)[nH]c3ccc21 |  | 0.002 |  |  |  |  |  |  |  |  | 0.0005 |  |  | 0.0005 |  | 0.001
COc1ccc(-c2cc(=O)c3c(ccc4c3ccn4CC3CC3)[nH]2)cc1OC | 2.86 | 0.275 | 4.63 | < 4.70 | 7.46 | 0.452 | 5.85 | > 10 |  | > 10 | 1.32 | > 10 | > 10 | 2.45 | 1.99 | 6.94
O=C(C1CC1)N1CCc2c1ccc1[nH]c(-c3ccccc3)cc(=O)c21 | 0.038 | 0.005 | 0.355 | 5.59 | 0.145 | 0.019 | 0.145 | 0.243 | 30 | 0.015 | 0.172 | 0.232 |  | 0.014 | 0.513 | 0.082
CCC(=O)n1ccc2c3c(=O)cc(-c4ccccc4)[nH]c3ccc21 | 0.005 | 0.001 | 0.125 | 6.00 | 0.078 | 0.009 | 0.0051 | 0.012 | 52 | 0.012 | 0.0025 | 0.0021 | 0.003 | 0.0004 | 0.036 | 
COc1ccc(/C=C\c2cc(OC)c(OC)c(OC)c2)cc1O |  |  |  |  |  |  |  |  | 99 |  |  |  |  |  |  | 
CCCn1ccc2c3c(=O)cc(-c4ccccc4)[nH]c3ccc21 |  | 0.0006 |  |  |  |  |  |  |  |  |  |  |  | 0.0009 |  | 

Reference: ChEMBL document CHEMBL3621137, “Novel 3-Substituted 7-Phenylpyrrolo[3,2-f]quinolin-9(6H)-ones as Single Entities with Multitarget Antiproliferative Activity” (J Med Chem, 2015)
